Experimental data as given in ChEMBL document CHEMBL2417369, “Synthesis and evaluation of heteroaryl substituted diazaspirocycles as scaffolds to probe the ATP-binding site of protein kinases” (Bioorg Med Chem, 2013).

Columns and labels:
[1] = molecular target: T1, Aurora kinase A (Homo sapiens) (UniProt O14965); assay: Inhibition of AURA (unknown origin) at 30 uM by microfluidic mobility shift assay relative to control
T1 sequence (whole entry): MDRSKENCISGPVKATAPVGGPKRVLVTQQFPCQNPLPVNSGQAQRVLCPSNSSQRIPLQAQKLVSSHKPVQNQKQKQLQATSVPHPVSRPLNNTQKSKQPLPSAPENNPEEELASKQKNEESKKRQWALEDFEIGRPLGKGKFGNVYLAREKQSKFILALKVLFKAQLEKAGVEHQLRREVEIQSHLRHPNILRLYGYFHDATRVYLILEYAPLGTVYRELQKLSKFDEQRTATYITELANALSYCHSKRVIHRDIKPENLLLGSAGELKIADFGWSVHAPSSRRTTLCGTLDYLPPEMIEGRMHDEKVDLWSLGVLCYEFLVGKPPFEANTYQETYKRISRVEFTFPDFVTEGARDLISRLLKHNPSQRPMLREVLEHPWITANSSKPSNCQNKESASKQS
How it was run: (§1)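 Single-point screen in a 24-enzyme kinase panel using a microfluidic assay. Each compound was tested at […] with ATP at roughly the Km for each enzyme. The pan-AGC inhibitor H-89 served as an internal control on every plate.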

[2] = molecular target: Ribosomal protein S6 kinase alpha-1 (Homo sapiens, UniProt Q15418); assay: Inhibition of RSK1 (unknown origin) at 30 uM by microfluidic mobility shift assay relative to control; how it was run: as §1
[3] = molecular target: T2, MAP kinase-activated protein kinase 5 (Homo sapiens) (UniProt Q8IW41); assay: Inhibition of MAPKAPK5 (unknown origin) at 30 uM by microfluidic mobility shift assay relative to control; how it was run: as §1
T2 sequence (whole entry): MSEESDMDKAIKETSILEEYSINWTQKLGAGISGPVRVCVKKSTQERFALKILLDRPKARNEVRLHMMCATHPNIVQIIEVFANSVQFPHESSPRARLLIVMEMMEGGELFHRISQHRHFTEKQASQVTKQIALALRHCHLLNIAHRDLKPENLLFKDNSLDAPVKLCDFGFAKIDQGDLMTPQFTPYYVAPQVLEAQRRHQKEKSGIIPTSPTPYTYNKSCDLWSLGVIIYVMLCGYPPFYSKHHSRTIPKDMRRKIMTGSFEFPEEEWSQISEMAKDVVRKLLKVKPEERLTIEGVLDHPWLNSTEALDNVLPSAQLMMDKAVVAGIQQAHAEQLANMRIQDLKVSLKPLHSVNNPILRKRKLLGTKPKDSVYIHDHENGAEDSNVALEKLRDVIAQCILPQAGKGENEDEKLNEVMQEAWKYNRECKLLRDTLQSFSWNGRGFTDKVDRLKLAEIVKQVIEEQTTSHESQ

[4] = molecular target: RAC-beta serine/threonine-protein kinase (Homo sapiens, UniProt P31751); assay: Inhibition of AKT2 (unknown origin) at 30 uM by microfluidic mobility shift assay relative to control; how it was run: as §1
[5] = molecular target: Insulin receptor (Homo sapiens) (UniProt P06213); assay: Inhibition of INSR (unknown origin) at 30 uM by microfluidic mobility shift assay relative to control; how it was run: as §1
[6] = molecular target: RAC-alpha serine/threonine-protein kinase (Homo sapiens, UniProt P31749); assay: Inhibition of AKT1 (unknown origin) at 30 uM by microfluidic mobility shift assay relative to control; how it was run: as §1
[7] = molecular target: Mitogen-activated protein kinase 1 (Homo sapiens, UniProt P28482); assay: Inhibition of ERK2 (unknown origin) at 30 uM by microfluidic mobility shift assay relative to control; how it was run: as §1
[8] = molecular target: Mitogen-activated protein kinase 14 (Homo sapiens) (UniProt Q16539); assay: Inhibition of p38alpha (unknown origin) at 30 uM by microfluidic mobility shift assay relative to control; how it was run: as §1
[9] = molecular target: Tyrosine-protein kinase Lck (Homo sapiens, UniProt P06239); assay: Inhibition of LCK (unknown origin) at 30 uM by microfluidic mobility shift assay relative to control; how it was run: as §1
[10] = molecular target: MAP kinase-activated protein kinase 2 (Homo sapiens) (UniProt P49137); assay: Inhibition of MK2 (unknown origin) at 30 uM by microfluidic mobility shift assay relative to control; how it was run: as §1
[11] = molecular target: Tyrosine-protein kinase Fyn (Homo sapiens, UniProt P06241); assay: Inhibition of FYN (unknown origin) at 30 uM by microfluidic mobility shift assay relative to control; how it was run: as §1
[12] = molecular target: Ribosomal protein S6 kinase alpha-5 (Homo sapiens, UniProt O75582); assay: Inhibition of MSK1 (unknown origin) at 30 uM by microfluidic mobility shift assay relative to control; how it was run: as §1
[13] = molecular target: Tyrosine-protein kinase ABL1 (Homo sapiens, UniProt P00519); assay: Inhibition of ABL (unknown origin) at 30 uM by microfluidic mobility shift assay relative to control; how it was run: as §1
[14] = molecular target: Glycogen synthase kinase-3 beta (Homo sapiens, UniProt P49841); assay: Inhibition of GSK3beta (unknown origin) at 30 uM by microfluidic mobility shift assay relative to control; how it was run: as §1
[15] = molecular target: Mitogen-activated protein kinase 3 (Homo sapiens, UniProt P27361); assay: Inhibition of ERK1 (unknown origin) at 30 uM by microfluidic mobility shift assay relative to control; how it was run: as §1
[16] = molecular target: T3, Serine/threonine-protein kinase D2 (Homo sapiens) (UniProt Q9BZL6); assay: Inhibition of PKD2 (unknown origin) at 30 uM by microfluidic mobility shift assay relative to control; how it was run: as §1
T3 sequence (whole entry): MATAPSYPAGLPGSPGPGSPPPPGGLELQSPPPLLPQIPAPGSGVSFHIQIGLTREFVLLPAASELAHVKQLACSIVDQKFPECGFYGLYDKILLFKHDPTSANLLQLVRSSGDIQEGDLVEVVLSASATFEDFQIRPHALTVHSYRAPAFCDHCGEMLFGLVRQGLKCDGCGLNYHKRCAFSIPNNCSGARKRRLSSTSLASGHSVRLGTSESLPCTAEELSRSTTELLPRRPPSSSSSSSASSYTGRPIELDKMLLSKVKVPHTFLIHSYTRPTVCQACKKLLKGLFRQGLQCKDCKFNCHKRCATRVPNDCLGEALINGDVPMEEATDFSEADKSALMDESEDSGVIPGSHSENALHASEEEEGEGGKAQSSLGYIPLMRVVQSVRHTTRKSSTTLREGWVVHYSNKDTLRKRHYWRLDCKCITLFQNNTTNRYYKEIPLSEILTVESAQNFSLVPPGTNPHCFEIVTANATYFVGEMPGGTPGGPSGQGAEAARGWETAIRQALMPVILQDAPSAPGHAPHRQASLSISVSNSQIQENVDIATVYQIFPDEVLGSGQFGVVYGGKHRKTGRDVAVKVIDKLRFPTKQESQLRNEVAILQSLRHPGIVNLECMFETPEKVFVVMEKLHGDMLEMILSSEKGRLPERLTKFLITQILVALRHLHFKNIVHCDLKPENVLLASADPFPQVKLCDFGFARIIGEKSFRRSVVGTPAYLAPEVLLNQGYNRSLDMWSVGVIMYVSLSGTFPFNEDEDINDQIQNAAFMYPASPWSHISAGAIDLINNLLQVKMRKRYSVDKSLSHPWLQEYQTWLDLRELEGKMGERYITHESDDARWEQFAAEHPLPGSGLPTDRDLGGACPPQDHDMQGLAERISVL

Tyrosine-protein kinase ABL1, sequence (P00519 whole entry): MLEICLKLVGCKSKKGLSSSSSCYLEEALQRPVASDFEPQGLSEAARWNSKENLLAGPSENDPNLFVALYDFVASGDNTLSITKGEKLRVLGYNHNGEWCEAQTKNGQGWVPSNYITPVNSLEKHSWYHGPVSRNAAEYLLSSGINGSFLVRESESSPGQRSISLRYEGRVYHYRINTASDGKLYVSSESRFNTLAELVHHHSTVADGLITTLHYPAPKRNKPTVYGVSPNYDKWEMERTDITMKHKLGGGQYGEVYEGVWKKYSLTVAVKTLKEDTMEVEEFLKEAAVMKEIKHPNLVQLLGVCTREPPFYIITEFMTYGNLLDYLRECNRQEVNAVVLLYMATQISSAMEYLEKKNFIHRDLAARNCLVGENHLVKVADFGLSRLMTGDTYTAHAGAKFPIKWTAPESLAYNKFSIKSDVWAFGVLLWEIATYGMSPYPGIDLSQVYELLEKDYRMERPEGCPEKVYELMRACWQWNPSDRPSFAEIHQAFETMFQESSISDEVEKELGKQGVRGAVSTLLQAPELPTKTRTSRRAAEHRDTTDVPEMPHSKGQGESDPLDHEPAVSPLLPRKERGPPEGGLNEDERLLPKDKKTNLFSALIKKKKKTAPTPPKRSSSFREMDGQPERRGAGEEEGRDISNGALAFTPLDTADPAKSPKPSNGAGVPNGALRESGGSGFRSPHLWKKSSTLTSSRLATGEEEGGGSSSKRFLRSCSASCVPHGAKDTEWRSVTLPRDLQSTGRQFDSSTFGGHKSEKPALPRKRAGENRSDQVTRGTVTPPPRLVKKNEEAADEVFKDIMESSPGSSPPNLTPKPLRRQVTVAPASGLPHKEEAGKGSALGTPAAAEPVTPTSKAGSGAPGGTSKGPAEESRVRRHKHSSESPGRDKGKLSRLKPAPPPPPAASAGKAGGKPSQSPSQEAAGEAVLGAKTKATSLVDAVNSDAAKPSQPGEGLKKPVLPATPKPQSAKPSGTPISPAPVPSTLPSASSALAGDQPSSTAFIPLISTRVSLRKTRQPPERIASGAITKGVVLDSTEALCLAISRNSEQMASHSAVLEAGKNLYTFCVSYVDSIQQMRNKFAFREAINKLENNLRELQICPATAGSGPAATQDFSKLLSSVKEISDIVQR
Mitogen-activated protein kinase 1, sequence (P28482 whole entry): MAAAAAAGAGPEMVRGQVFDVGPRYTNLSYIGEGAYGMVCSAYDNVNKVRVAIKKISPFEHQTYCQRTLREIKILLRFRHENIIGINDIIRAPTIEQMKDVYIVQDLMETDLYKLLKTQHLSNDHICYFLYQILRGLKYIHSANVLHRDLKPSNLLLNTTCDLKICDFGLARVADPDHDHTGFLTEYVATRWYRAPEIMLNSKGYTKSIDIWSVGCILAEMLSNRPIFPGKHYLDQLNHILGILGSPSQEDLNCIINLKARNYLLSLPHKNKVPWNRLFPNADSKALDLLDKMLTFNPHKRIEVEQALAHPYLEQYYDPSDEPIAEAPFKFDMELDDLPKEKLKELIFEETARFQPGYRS
Tyrosine-protein kinase Fyn, sequence (P06241 2-537 limits assumed): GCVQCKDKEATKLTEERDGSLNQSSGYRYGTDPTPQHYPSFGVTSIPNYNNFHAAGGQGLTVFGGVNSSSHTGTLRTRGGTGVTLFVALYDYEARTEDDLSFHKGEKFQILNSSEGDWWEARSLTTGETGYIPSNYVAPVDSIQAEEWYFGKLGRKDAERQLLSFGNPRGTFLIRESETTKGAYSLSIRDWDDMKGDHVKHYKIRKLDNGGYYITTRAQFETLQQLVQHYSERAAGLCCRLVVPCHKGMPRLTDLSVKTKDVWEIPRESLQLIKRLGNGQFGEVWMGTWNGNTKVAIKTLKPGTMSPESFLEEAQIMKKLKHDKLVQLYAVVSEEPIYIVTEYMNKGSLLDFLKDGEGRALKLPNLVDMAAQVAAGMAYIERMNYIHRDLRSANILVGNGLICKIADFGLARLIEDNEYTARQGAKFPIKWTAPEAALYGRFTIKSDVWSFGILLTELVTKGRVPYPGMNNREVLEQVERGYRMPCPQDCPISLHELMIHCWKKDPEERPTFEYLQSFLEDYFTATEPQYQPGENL
RAC-beta serine/threonine-protein kinase, sequence (P31751 whole entry): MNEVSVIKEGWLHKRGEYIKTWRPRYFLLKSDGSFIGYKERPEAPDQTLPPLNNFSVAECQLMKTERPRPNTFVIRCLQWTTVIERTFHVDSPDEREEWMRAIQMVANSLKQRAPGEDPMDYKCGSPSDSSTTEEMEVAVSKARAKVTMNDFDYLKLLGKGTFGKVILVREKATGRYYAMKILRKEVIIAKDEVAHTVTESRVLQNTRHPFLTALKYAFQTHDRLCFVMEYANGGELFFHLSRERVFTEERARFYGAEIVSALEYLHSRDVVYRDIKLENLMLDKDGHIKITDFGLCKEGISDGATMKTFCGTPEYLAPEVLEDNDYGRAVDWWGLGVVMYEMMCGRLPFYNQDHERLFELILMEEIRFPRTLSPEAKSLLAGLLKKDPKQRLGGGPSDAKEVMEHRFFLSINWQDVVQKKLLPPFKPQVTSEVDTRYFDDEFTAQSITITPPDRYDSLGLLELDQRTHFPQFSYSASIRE
Mitogen-activated protein kinase 14 (Homo sapiens), sequence (Q16539 whole entry): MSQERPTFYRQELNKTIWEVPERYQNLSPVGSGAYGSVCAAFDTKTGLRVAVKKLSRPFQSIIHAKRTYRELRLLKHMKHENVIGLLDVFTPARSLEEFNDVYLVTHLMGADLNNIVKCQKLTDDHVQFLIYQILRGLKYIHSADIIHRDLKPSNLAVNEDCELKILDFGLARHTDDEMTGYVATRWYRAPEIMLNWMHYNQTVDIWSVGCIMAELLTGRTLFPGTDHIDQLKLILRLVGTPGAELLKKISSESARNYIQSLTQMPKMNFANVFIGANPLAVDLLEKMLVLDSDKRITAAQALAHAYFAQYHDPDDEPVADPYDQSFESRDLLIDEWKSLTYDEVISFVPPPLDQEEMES
RAC-alpha serine/threonine-protein kinase, sequence (P31749 whole entry): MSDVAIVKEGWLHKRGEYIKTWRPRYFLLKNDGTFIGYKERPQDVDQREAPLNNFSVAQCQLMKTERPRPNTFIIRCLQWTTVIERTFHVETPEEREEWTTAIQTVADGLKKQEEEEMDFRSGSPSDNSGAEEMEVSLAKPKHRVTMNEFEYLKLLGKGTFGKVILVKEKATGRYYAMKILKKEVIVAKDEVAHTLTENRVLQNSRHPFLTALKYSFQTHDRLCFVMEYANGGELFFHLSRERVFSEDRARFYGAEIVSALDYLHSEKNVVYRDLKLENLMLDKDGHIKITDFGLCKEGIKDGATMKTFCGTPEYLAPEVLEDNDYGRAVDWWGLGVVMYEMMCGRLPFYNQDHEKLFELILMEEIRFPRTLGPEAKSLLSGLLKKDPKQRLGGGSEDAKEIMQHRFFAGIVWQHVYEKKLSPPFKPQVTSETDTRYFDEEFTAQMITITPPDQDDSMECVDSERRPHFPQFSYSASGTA
MAP kinase-activated protein kinase 2 (Homo sapiens), sequence (P49137 whole entry, looked up): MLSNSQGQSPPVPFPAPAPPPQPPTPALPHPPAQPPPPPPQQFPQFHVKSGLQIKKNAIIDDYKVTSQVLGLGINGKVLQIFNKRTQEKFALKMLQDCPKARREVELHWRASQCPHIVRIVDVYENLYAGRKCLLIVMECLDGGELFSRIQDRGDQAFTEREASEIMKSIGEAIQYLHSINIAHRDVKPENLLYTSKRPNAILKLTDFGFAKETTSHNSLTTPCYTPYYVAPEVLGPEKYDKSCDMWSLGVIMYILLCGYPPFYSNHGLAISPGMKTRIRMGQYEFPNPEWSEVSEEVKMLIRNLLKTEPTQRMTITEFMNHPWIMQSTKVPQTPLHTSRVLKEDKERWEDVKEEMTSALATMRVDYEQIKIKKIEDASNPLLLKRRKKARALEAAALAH
Glycogen synthase kinase-3 beta, sequence (P49841 whole entry, looked up): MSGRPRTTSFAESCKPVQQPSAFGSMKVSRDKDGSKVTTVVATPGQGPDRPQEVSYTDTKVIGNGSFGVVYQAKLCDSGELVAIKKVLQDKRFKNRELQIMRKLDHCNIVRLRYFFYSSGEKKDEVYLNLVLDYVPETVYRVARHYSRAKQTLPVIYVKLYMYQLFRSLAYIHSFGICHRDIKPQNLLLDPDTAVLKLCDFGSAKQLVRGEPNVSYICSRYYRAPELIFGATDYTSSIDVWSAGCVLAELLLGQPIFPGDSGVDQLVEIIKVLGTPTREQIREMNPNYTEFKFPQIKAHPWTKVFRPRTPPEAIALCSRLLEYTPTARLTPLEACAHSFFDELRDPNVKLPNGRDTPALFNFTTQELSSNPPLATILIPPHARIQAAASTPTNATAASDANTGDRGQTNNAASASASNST
Tyrosine-protein kinase Lck, sequence (P06239 2-509 limits assumed): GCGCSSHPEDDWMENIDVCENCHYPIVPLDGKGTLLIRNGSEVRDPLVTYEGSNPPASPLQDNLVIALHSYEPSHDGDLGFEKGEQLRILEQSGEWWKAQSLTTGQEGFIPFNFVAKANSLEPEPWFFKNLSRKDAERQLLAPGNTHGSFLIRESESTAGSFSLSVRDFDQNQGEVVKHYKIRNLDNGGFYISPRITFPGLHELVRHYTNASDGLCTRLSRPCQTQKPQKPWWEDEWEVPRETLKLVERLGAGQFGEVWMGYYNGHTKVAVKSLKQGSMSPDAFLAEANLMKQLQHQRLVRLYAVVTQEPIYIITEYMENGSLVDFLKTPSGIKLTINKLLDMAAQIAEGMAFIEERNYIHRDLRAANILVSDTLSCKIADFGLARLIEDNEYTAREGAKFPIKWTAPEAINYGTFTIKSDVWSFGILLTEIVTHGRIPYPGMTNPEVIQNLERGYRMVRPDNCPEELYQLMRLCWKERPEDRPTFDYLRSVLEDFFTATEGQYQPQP

| SMILES | inhibition [1] [%] | inhibition [2] [%] | inhibition [3] [%] | inhibition [4] [%] | inhibition [5] [%] | inhibition [6] [%] | inhibition [7] [%] | inhibition [8] [%] | inhibition [9] [%] | inhibition [10] [%] | inhibition [11] [%] | inhibition [12] [%] | inhibition [13] [%] | inhibition [14] [%] | inhibition [15] [%] | inhibition [16] [%] |
| --- | --- | --- | --- | --- | --- | --- | --- | --- | --- | --- | --- | --- | --- | --- | --- | --- |
| NC1(Cc2ccccc2)CCN(c2ncnc3[nH]cnc23)CC1 | 96 | 94 | 40 | 74 | 0 | 93 | 67 | 11 | 71 | 23 | 39 | 73 | 45 | 53 | 41 | 53 |
| c1ccc(C2CCNC3(CCN(c4ncnc5[nH]cnc45)CC3)C2)cc1 (racemic) | 76 | 85 | 18 | 89 | 2 | 99 | 54 | 0 | 73 | 3 | 56 | 97 | 39 | 20 | 39 | 71 |
| c1ccc(CC2CCNC3(CCN(c4ncnc5[nH]cnc45)CC3)C2)cc1 (racemic) | 64 | 90 | 8 | 98 | 0 | 101 | 74 | 10 | 60 | 3 | 28 | 100 | 16 | 21 | 66 | 84 |
| O=C(O)C1CCC2(CCN(c3ncnc4[nH]cnc34)CC2)NC1 (racemic) | 95 | 97 | 0 | 17 | 44 | 40 | 37 | 21 | 15 | 21 | 5 | 51 | 2 | 28 | 36 | 44 |
| CN(C)C(=O)C1CCC2(CCN(c3ncnc4[nH]cnc34)CC2)NC1 (racemic) | 69 | 28 | 18 | 27 | 17 | 69 | 25 | 14 | 19 | 10 | 0 | 93 | 17 | 7 | 20 | 30 |
| CNC(=O)C1CCC2(CCN(c3ncnc4[nH]cnc34)CC2)NC1 (racemic) | 74 | 42 | 21 | 41 | 16 | 83 | 30 | 16 | 31 | 10 | 8 | 80 | 23 | 17 | 30 | 35 |
| COC(=O)C1CCC2(CCN(c3ncnc4[nH]cnc34)CC2)NC1 (racemic) | 64 | 35 | 21 | 19 | 10 | 61 | 19 | 8 | 16 | 6 | 6 | 48 | 18 | 12 | 14 | 36 |
| O=C(C1CCC2(CCN(c3ncnc4[nH]cnc34)CC2)NC1)N1CCOCC1 (racemic) | 72 | 27 | 14 | 25 | 16 | 66 | 20 | 9 | 16 | 11 | 0 | 62 | 28 | 9 | 18 | 27 |
| O=S(=O)(c1cccc2cnccc12)N1CCC2(CC1)CC(O)CCN2 (racemic) | 39 | 74 | 18 | 13 | 0 | 36 | 9 | 1 | 26 | 1 | 9 | 86 | 12 | 51 | 20 | 38 |
| OCC1CCC2(CCN(c3ncnc4[nH]cnc34)CC2)NC1 (racemic) | 84 | 74 | 43 | 38 | 17 | 80 | 32 | 14 | 15 | 22 | 1 | 88 | 15 | 21 | 31 | 45 |
| c1ccc(CC2CCC3(CCN(c4ncnc5[nH]cnc45)CC3)NC2)cc1 (racemic) | 89 | 48 | 7 | 36 | 18 | 80 | 41 | 6 | 44 | 15 | 20 | 75 | 31 | 14 | 31 | 30 |
